Assay outcomes (PubChem BioAssay)
DTT redox prof – compounds producing H2O2 with reducing agent – biochemical, NIH compound library profiling, artefact control for MLSCN library redox annotation, primary screen. DTT-dependent redox cycling H2O2, phenol red/HRP absorbance; 100% = 100 µM peroxide control, 0% = buffer. activation, % at 10 µM. 200,000 tested, 0.03% active;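 active = activation of at least 50% relative to the plate's high and low controls in the primary single-dose screen; inactive = activation below 50%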;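 also: compound incubated with DTT at 0.8 mM final as the reducing agent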
p97 ATPase inh – blocks human p97 ATPase activity; P55072; recombinant p97 ATPase, Kinase-Glo ATP luminescence, 3 h; inhibition, % at 8 µM; 220,000 tested, 0.42% active; in the data active = inhibition above about 15%;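 also: 0% = DMSO vehicle and 100% = wells lacking enzyme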
ROMK primary – modulators of human ROMK potassium channel; 130,000 tested, 2% active; B-score at 10 µM; Tet-inducible ROMK, thallium flux fluorescence; actives lie on both sides; AID 1918; P48048;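 active = signal ratio slope over the read window, or its plate-corrected B-score, at least 3 SD from the plate mean, either direction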;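 also: B-score of the F/F0 ratio slope over 7 to 12 s after thallium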
Cl transport mod – modulates chloride dependent transport by human KCC2. Q9H2X9. KCC2 cells, thallium flux FluoZin-2 fluorescence. B-score of Tl+ flux slope (higher = more flux/activation; lower = inhibition) at 10 µM. 190,000 tested, 2.2% active. AID 1456;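 active = thallium flux slope and its plate-corrected score both differing from the plate sample mean at a set confidence after two filtering rounds, in either direction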;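 also: slope of fluorescence scaled to starting intensity during 10 to 20 s after thallium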
PKD1 kinase inh – blocks activity of human protein kinase D1. Q15139. PKD1 kinase fluorescence polarization assay. inhibition, % (concentration not given with the values). 200,000 tested, 0.056% active. AID 797; in the data active = inhibition above about 50%
Mdm2 ligase inh – inhibitors of human Mdm2 E3 ubiquitin ligase; Q00987; signal enhancement, % at 5 µM; cell-based MDM2 ubiquitination luciferase reporter, 2 h; 0 = plate control, 100 = twice control, blank-subtracted; AID 1230; 210,000 tested, 0.11% active;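 active = signal enhancement of 30% or more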;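 also: luminescence tracks abundance of the self-degrading MDM2-luciferase fusion protein; higher signal means inhibition of MDM2 E3 ligase activity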
Target sequence (Q00987 whole entry, looked up, the tested form may be a part): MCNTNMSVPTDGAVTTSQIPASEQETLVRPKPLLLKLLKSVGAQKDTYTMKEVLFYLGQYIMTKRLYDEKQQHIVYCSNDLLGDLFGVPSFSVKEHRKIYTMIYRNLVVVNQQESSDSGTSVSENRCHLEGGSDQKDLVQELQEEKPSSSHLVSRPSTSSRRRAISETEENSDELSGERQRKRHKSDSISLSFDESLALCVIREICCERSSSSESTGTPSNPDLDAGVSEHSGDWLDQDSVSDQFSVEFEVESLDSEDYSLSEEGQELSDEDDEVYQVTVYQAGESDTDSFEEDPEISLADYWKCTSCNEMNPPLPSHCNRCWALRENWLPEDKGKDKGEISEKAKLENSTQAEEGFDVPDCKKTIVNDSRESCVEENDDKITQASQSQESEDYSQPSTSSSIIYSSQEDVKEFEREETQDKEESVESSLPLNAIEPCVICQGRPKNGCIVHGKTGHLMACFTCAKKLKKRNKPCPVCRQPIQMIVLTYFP
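Assay system: stable mammalian line carrying autodegrading MDM2–luciferase fusion reporter; amount: 2000 cells seeded into each well; buffer or medium: DMEM; benchmarks: plate control and blank wells; signal: luciferase luminescence; timing: 2 h compound exposure at 37 °C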
KCC2 sec1 – confirmation of human KCC2 transport modulators. 3,700 tested, 15% active. AID 1713. normalised thallium flux (F/F0 slope) at 10 µM. shares compounds with Cl transport mod. HEK293-KCC2, thallium flux, FluoZin2 fluorescence; stronger effect = higher value;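 active = thallium flux slope above the same plate's solvent-only control mean plus 3 SD; inconclusive = the two replicate wells disagree; inactive = no significant difference from solvent-only control wells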
KCC2 bumet counter – thallium flux despite bumetanide block in KCC2 cells, secondary assay 3; shares compounds with Cl transport mod; AID 1714; 3,700 tested, 49% active; normalized thallium flux at 10 µM; HEK293-KCC2 + bumetanide/ouabain, thallium flux FluoZin2; stronger effect = higher value;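 active = thallium entry rate above the same plate's blocked-transporter control wells by more than 3 SD; inconclusive = the two repeat wells disagree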;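 also: raw slope of fluorescence over initial fluorescence between 10 and 20 s after thallium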
KCC2 secondary2 – KCC2 (human) modulation, second secondary assay. normalized thallium flux at 10 µM. 3,700 tested, 23% active. shares compounds with Cl transport mod. HEK293-KCC2, thallium flux FluoZin2 fluorescence; actives lie on both sides; F/F0 rise rate, 10–20 s post-thallium. AID 1715;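 active = thallium flux slope more than 3 SD above or below the plate's solvent-only control mean, mostly below; inconclusive = the two repeat wells disagreed; inactive = no significant shift from solvent-only controls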;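 also: raw slope with 0.1% DMSO as baseline and bumetanide as block control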
HEK293 Tl flux – counter-screen for KCC2 modulators: effect in parental HEK293 cells; shares compounds with Cl transport mod; thallium flux FluoZin2, ouabain; baseline-ratio fluorescence slope, 10–20 s after thallium; thallium flux rate (normalised fluorescence) at 10 µM; 3,700 tested, 46% active;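 active = thallium flux rate significantly above the same plate's solvent-only control wells, beyond their mean plus 3 SD; inconclusive = the two replicate wells gave conflicting results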
KCC2 retest ouab – modulates human KCC2 on retest with ouabain. HEK293-KCC2, thallium flux FluoZin2 fluorescence; bidirectional: low = inhibitor, high = activator. shares compounds with Cl transport mod. 3,700 tested, 48% active. raw Tl+ flux slope (below DMSO = inhibition, above = activation) at 10 µM;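 active = thallium flux slope beyond 3 SD from same-plate DMSO control mean in most replicates, usually higher, sometimes lower; inconclusive = repeat tests gave conflicting results; inactive = no significant difference from controls in most replicates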;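 also: slope of initial-normalized fluorescence between seconds 10 and 20 after thallium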
HEK counter2 – parental HEK flux effect, counter-screen 2; HEK293 parental, thallium flux FluoZin-2 fluorescence slope; shares compounds with Cl transport mod; thallium flux slope at 10 µM; 3,700 tested, 33% active;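 active = thallium flux slope above the same plate's solvent-control mean plus 3 SD in both duplicate wells; inconclusive = duplicate wells that disagreed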;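 also: run without ouabain in cells lacking the KCC2 cotransporter; slope of fluorescence scaled to its starting value between 10 and 20 s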
Numbers without * were called inactive; ? = inconclusive; . = no result given. Most compounds without a hit are left out; they make up all but 3.4% or so of the library.

SMILES | DTT redox prof | p97 ATPase inh | ROMK primary | Cl transport mod | PKD1 kinase inh | Mdm2 ligase inh | KCC2 sec1 | KCC2 bumet counter | KCC2 secondary2 | HEK293 Tl flux | KCC2 retest ouab | HEK counter2
CCOC(=O)c1sc(-c2ccc(Cl)cc2Cl)nc1O | . | 6 | . | 9.2* | . | -12 | 0.007 | 0.02* | 0.028 | 0.017* | 0.026* | 0.013*
CN(C)C(=O)c1ccc(COc2ccccc2Br)o1 | 0 | -5 | -0.89 | -0.73 | -1 | -5 | . | . | . | . | . | .
Cc1ccc2c(c1)C1CN(C)CCC1N2C(=S)NC(=O)c1ccc(Br)cc1 (centres undefined) | 0 | 4 | . | 133* | -5 | -14 | 0.041* | 0.11* | ? | 0.13* | 0.085* | 0.035*
COc1ccc(C(=O)N2CCOC2CNC(=O)C(=O)NCc2ccc3c(c2)OCO3)cc1 (centres undefined) | 1 | 1 | 0.036 | -0.87 | 3 | 2 | . | . | . | . | . | .
COc1ccc(CC(=O)Nc2ccc(-c3nc4cc(C)ccc4o3)c(O)c2)cc1OC | 4 | 3 | . | -5.4* | -8 | -9 | 0.017 | 0.0048 | 0.03 | 0.0074 | 0.017 | 0.01
Cc1nc(NC(N)=S)sc1C(=O)Nc1ccccc1 | 2 | 6 | . | -0.89 | -6 | -31 | . | . | . | . | . | .
CC(C)(C)c1ccc(-c2nnc3sc(-c4ccccn4)nn23)cc1 | -1 | 5 | . | -0.6 | 0 | -46 | . | . | . | . | . | .
O=C(NNS(=O)(=O)c1ccc2ccccc2c1)C1CCN(Cc2ccccc2)CC1 | -1 | -2 | . | . | -3 | -1 | 0.0065 | 0.0046 | 0.026 | 0.007 | ? | 0.011
COc1ccc(C(=O)CSc2nnnn2Cc2ccccc2)cc1 | 0 | -2 | 0.96 | -6.4* | -15 | -6 | 0.0048 | 0.0074* | 0.025* | 0.0076 | ? | 0.012
O=C(COc1ccccc1)NNC(=S)NC(=O)c1ccccc1 | 0 | 9 | 2.2 | 18* | 1 | -6 | 0.007 | 0.045* | 0.05* | 0.039* | 0.043* | 0.041*
C=CCn1c(-c2cc(-c3ccc(C)cc3)nc3ccccc23)n[nH]c1=S | -2 | 5 | -1.4 | 36* | -7 | 4 | 0.015* | 0.11* | 0.032 | 0.031* | 0.052* | 0.012*
CN(C)CCNC(=O)c1ccc(Cl)s1 | 2 | 11 | . | 7.3* | -6 | -7 | 0.0099 | 0.0067 | 0.032 | 0.0074 | 0.05 | ?
CC(C)c1cc(-c2cc(-c3ccccc3)on2)nc(NC2CCCC2)n1 | . | . | . | -0.33 | . | -21 | . | . | . | . | . | .
Cn1cc(Br)c(C(=O)Nc2nccs2)n1 | 0 | 5 | 0.46 | -0.056 | -20 | 4 | . | . | . | . | . | .
CCOC(=O)c1ccc(NC(=O)c2nn(CC)cc2Br)cc1 | 0 | 1 | . | -1.2 | 7 | -9 | . | . | . | . | . | .
O=C(CSc1nc2cc(C(F)(F)F)ccc2n1Cc1ccccc1)NC1CCS(=O)(=O)C1 (centres undefined) | -1 | -3 | -1.9 | 5.2* | -1 | -8 | 0.0074 | 0.0077* | 0.031 | 0.011* | 0.02 | ?
CC(C)=C(C#N)c1nc2ccccc2s1 | -3 | 7 | . | 0.63 | 3 | -2 | . | . | . | . | . | .
CCCc1cc(=O)n2[nH]c(-c3ccccc3)cc2n1 | 2 | 2 | . | -0.2 | -2 | -25 | . | . | . | . | . | .
COC(=O)/C(C#N)=C(/Nc1ccc(F)c(Cl)c1)C(F)(F)F | . | -1 | . | 0.028 | . | -9 | . | . | . | . | . | .
CCSc1nnc(-c2cc(Br)ccc2N=Cc2c(C)[nH]n(-c3ccccc3)c2=O)c(=O)[nH]1 | 0 | -2 | 3 | 4.6* | -11 | -12 | 0.0067 | 0.014* | 0.028 | 0.013* | 0.02 | 0.012*
Cc1cccc(Cn2c(O)c(N=NC(=S)Nc3ccccc3F)c3ccccc32)c1 | -2 | 2 | -0.36 | 6.8* | 6 | -6 | 0.011 | 0.031* | 0.037 | ? | ? | 0.011
O=S1(=O)N=C(N2CCN(Cc3ccccc3)CC2)c2ccccc21 | 2 | -1 | -0.073 | -6* | 4 | -15 | 0.0065 | 0.0044 | 0.024* | 0.008 | ? | 0.011
O=C(CCc1ccc(S(=O)(=O)N2CCOCC2)cc1)OCc1nc2ccccc2s1 | -1 | -6 | 0.55 | . | 3 | 9 | . | . | . | . | . | .
CC(=O)N1CCN(c2ccc([N+](=O)[O-])c(NCC3CCCO3)c2)CC1 (centres undefined) | 0 | 1 | -0.0026 | -0.51 | 7 | -1 | . | . | . | . | . | .
Cc1ccc2c(c1)c(N=NC(N)=S)c(O)n2Cc1ccccc1 | 0 | 1 | . | 4.3* | -5 | -3 | 0.0051 | 0.0075* | 0.03 | 0.011* | 0.022 | 0.014*
SMILES | DTT redox prof | p97 ATPase inh | ROMK primary | Cl transport mod | PKD1 kinase inh | Mdm2 ligase inh | KCC2 sec1 | KCC2 bumet counter | KCC2 secondary2 | HEK293 Tl flux | KCC2 retest ouab | HEK counter2
Cc1ccc(C)c(C2=NNC(=NCc3ccccc3)SC2)c1 | -1 | 0 | -0.54 | 8.9* | 2 | -15 | 0.01 | 0.038* | 0.036 | ? | 0.033* | ?
CCOC(=O)Cc1csc(NC(=S)NC(=O)c2cc(OC)c(OC)c(OC)c2)n1 | . | 0 | . | 6.9* | . | . | 0.016 | 0.016* | 0.03 | 0.0098* | 0.019 | 0.011
CCn1cc(Br)c(C(=O)NC(=S)Nc2ccc(C(=O)OC)cc2)n1 | -1 | -5 | 1.2 | 6.2* | 3 | -1 | 0.011 | 0.018* | 0.034 | 0.013* | 0.026 | 0.012*
CC(C)OC(=O)CCNc1n[nH]c(=O)[nH]c1=O | 0 | 1 | 0.052 | 0.046 | 5 | . | . | . | . | . | . | .
Cc1cccc(Nc2nnc(SC/C(O)=C(\C#N)c3nc4ccccc4[nH]3)s2)c1 | 0 | 4 | -0.45 | -1.9 | -10 | 3 | . | . | . | . | . | .
Cc1ccc(OCc2n[nH]c(=S)n2-c2ccccc2)cc1C | 0 | 5 | 0.052 | 47* | 3 | 3 | 0.0068 | 0.069* | 0.043* | 0.02* | 0.049* | 0.024*
O=C(O)c1ccc(NCc2ccncc2)cc1 | 1 | -7 | 0.82 | -0.048 | -5 | -16 | . | . | . | . | . | .
